According to ChEMBL document CHEMBL4842319, “Synthesis of alkynylated 1,2,4-oxadiazole/1,2,3-1H-triazole glycoconjugates: Discovering new compounds for use in chemotherapy against lung carcinoma and Mycobacterium tuberculosis” (Eur J Med Chem, 2021):
Converted amounts (≈) assume the structure as drawn.

Assays:
[1] = Cytotoxicity against human AGP01 cells assessed as inhibition of cell proliferation at 25 uM incubated for 72 hrs by MTT assay relative to control; type: functional; design: scale not given: the % may be the effect or the level left
Method in brief: (§1)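 Tumor lines from NCI. PC-3, HCT-116 and NCIH-460 were grown in RPMI 1640; SKMEL-103 and AGP-01 in DMEM; all with 10% FBS at 37 °C, 5% CO2. Seeding was 0.3×10⁶ cells/mL for SKMEL-103 and AGP-01, 0.1×10⁶ for PC-3 and NCIH-460, and 0.7×10⁵ for HCT-116. Cells were exposed to compound at 25 µM for 72 h. Cells were centrifuged, 1% MTT added for 3 h, formazan dissolved in DMSO and read at 570 nm.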

SK-MEL-103 = experiment: Cytotoxicity against human SK-MEL-103 cells assessed as inhibition of cell proliferation at 25 uM incubated for 72 hrs by MTT assay relative to control; type: functional; design: scale not given: the % may be the effect or the level left; method in brief: as §1
PC-3 = experiment: Cytotoxicity against human PC-3 cells assessed as inhibition of cell proliferation at 25 uM incubated for 72 hrs by MTT assay relative to control; type: functional; design: scale not given: the % may be the effect or the level left; method in brief: as §1
NCI-H460 = experiment: Cytotoxicity against human NCI-H460 cells assessed as inhibition of cell proliferation at 25 uM incubated for 72 hrs by MTT assay relative to control; type: functional; design: scale not given: the % may be the effect or the level left; method in brief: as §1
HCT-116 = experiment: Cytotoxicity against human HCT-116 cells assessed as inhibition of cell proliferation at 25 uM incubated for 72 hrs by MTT assay relative to control; type: functional; design: scale not given: the % may be the effect or the level left; method in brief: as §1
[2] = Selectivity index, ratio of CC50 for mouse RAW264.7 cells to MIC for antimycobacterial activity against Mycobacterium tuberculosis H37Rv ATCC 27294; type: toxicity; conditions: read-out: Selectivity Index
[3] = system: Mycobacterium tuberculosis; experiment: Antimycobacterial activity against Mycobacterium tuberculosis H37Rv ATCC 27294 assessed as inhibition of bacterial growth incubated for 9 days by resazurin microtiter assay; type: functional; conditions: H37Rv ATCC 27294, 216 h, time 9 day
Method in brief: (§2)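 REMA broth microdilution in 7H9-S medium, run in duplicate. Test compounds were serially two-fold diluted on the plate from 64 to 0.5 µg/mL. Inoculum taken from fresh Löwenstein-Jensen culture, adjusted to McFarland no. 1 and diluted 1:20. Plates were sealed and incubated at 37 °C in normal atmosphere for 9 days, then resazurin was added. Rifampicin and ethambutol served as standards. MIC reported in µg/mL.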

[4] = system: Mycobacterium tuberculosis; experiment: Antimycobacterial activity against Mycobacterium tuberculosis H37Ra ATCC 25177 assessed as inhibition of bacterial growth incubated for 9 days by resazurin microtiter assay; type: functional; conditions: H37Ra ATCC 25177, 216 h, time 9 day; method in brief: as §2
[5] = Cytotoxicity against mouse RAW264.7 cells assessed as reduction in cell viability incubated for 48 hrs by MTT assay; type: cell-based
Method in brief: (§3)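 RAW 264.7 macrophages and HepG2 cells were cultured in DMEM at 37 °C, 5% CO2. For the assay, 10⁵ cells/well were preincubated for 24 h, then exposed to compounds at […] for 48 h, in duplicate. MTT (5 mg/mL in PBS) was added for 2 h and absorbance read at 570 nm. Untreated wells served as the negative control. CC50 obtained by regression analysis.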

[6] = Cytotoxicity against human HepG2 cells assessed as reduction in cell viability incubated for 48 hrs by MTT assay; type: cell-based; method in brief: as §3
[7] = Selectivity index, ratio of CC50 for human HepG2 cells to MIC for antimycobacterial activity against Mycobacterium tuberculosis H37Rv ATCC 27294; type: toxicity; conditions: read-out: Selectivity Index

Row | SMILES | Activity [1] | Activity (SK-MEL-103) | Activity (PC-3) | Activity (NCI-H460) | Activity (HCT-116) | selectivity ratio [2] | MIC [3] | MIC [4] | CC50 at 48 h [5] | CC50 at 48 h [6] | selectivity ratio [7]
1 | O=[N+]([O-])c1ccc(-c2noc(NC3CCCCC3)n2)cc1 | 53.2% | 50.7% | 20.3% | 10.4% |  |  |  |  |  |  | 
2 | O=[N+]([O-])c1cccc(-c2noc(NC3CCCCC3)n2)c1 | 11.6% | 32% | 9.9% |  | 14.1% |  |  |  |  |  | 
3 | CC(=O)OC[C@H]1O[C@H](OC[C@@H](CN=[N+]=[N-])OC(C)=O)C=C[C@@H]1OC(C)=O |  |  |  |  |  | < 1.66 | ≥ 64 µg/mL | ≥ 64 µg/mL | 106 µg/mL (≈ 286 µM) | > 200 µg/mL | 
4 | CC(=O)OC[C@H]1O[C@H](OC[C@H](Cn2cc(COc3ccc(-c4noc(C)n4)cc3)nn2)OC(C)=O)C=C[C@@H]1OC(C)=O |  |  |  |  |  | < 1.74 | ≥ 64 µg/mL | ≥ 64 µg/mL | 112 µg/mL (≈ 191 µM) | 37.7 µg/mL (≈ 64.3 µM) | < 0.58
5 | CC(=O)OC[C@H]1O[C@H](OC[C@@H](Cn2cc(CN(c3nc(-c4cccc([N+](=O)[O-])c4)no3)C3CCCCC3)nn2)OC(C)=O)C=C[C@@H]1OC(C)=O | 44.7% | 42.2% | 38.4% |  | 27.7% | < 1.56 | ≥ 64 µg/mL | ≥ 64 µg/mL | 100 µg/mL (≈ 144 µM) | > 200 µg/mL | 
6 | C#CCN(c1nc(-c2ccc(Br)cc2)no1)C1CCCCC1 |  |  |  |  |  | 0.48 | 32 µg/mL (≈ 88.8 µM) | 32 µg/mL (≈ 88.8 µM) | 15.7 µg/mL (≈ 43.5 µM) | 102 µg/mL (≈ 283 µM) | 3.18
7 | CC(=O)OC[C@H]1O[C@H](OC[C@H](Cn2cc(-c3ccc(-c4noc(NC5CCCCC5)n4)cc3)nn2)OC(C)=O)C=C[C@@H]1OC(C)=O |  |  |  |  |  | < 0.25 | ≥ 64 µg/mL | ≥ 64 µg/mL | 16.3 µg/mL (≈ 25.5 µM) | 79.8 µg/mL (≈ 125 µM) | < 1.24
8 | CC(=O)OC[C@H]1O[C@H](OC[C@@H](Cn2cc(CN(c3nc(-c4ccc(Cl)cc4)no3)C3CCCCC3)nn2)OC(C)=O)C=C[C@@H]1OC(C)=O |  |  |  |  |  | 0.55 | 64 µg/mL (≈ 93.1 µM) | 64 µg/mL (≈ 93.1 µM) | 35.5 µg/mL (≈ 51.7 µM) | 46.9 µg/mL (≈ 68.3 µM) | 0.73
9 | CC(=O)OC[C@H]1O[C@H](OC[C@H](Cn2cc(COc3ccc(-c4noc(NC5CCCCC5)n4)cc3)nn2)OC(C)=O)C=C[C@@H]1OC(C)=O |  |  |  |  |  | 2.08 | 16 µg/mL (≈ 23.9 µM) | 16 µg/mL (≈ 23.9 µM) | 33.3 µg/mL (≈ 49.8 µM) | 99.5 µg/mL (≈ 149 µM) | 6.21
10 | C#CCOc1ccc(-c2noc(N(CC#C)C3CCCCC3)n2)cc1 |  |  |  |  |  | 1.57 | 64 µg/mL (≈ 191 µM) | ≥ 64 µg/mL | 101 µg/mL (≈ 300 µM) | > 200 µg/mL | > 3.12
11 | CCCCCCCCCCc1cn(C[C@@H](CO[C@@H]2C=C[C@H](OC(C)=O)[C@@H](COC(C)=O)O2)OC(C)=O)nn1 |  |  |  |  |  | 0.47 | 64 µg/mL (≈ 119 µM) | 64 µg/mL (≈ 119 µM) | 30.4 µg/mL (≈ 56.5 µM) | 59 µg/mL (≈ 110 µM) | 0.92
12 | C#CCN(c1nc(-c2ccc([N+](=O)[O-])cc2)no1)C1CCCCC1 | 52.5% | 18.5% | 53.7% |  | 37.2% | < 0.41 | ≥ 64 µg/mL | ≥ 64 µg/mL | 26.7 µg/mL (≈ 81.9 µM) | 43.7 µg/mL (≈ 134 µM) | < 0.68
13 | C#CCN(c1nc(-c2ccc(C#C)cc2)no1)C1CCCCC1 |  |  |  |  |  | < 0.2 | ≥ 64 µg/mL |  | 13.1 µg/mL (≈ 42.9 µM) | 27.9 µg/mL (≈ 91.5 µM) | < 0.43
14 | CC(=O)OC[C@H]1O[C@H](OC[C@@H](Cn2cc(CN(c3nc(-c4ccc(-c5cn(C[C@H](CO[C@@H]6C=C[C@H](OC(C)=O)[C@@H](COC(C)=O)O6)OC(C)=O)nn5)cc4)no3)C3CCCCC3)nn2)OC(C)=O)C=C[C@@H]1OC(C)=O |  |  |  |  |  | < 1.82 | ≥ 64 µg/mL | ≥ 64 µg/mL | 117 µg/mL (≈ 111 µM) | 11.8 µg/mL (≈ 11.2 µM) | < 0.18
15 | C#CCN(c1nc(-c2ccc(C(F)(F)F)cc2)no1)C1CCCCC1 |  |  |  |  |  | 1.2 | 32 µg/mL (≈ 91.6 µM) | 64 µg/mL (≈ 183 µM) | 38.3 µg/mL (≈ 110 µM) | 61.9 µg/mL (≈ 177 µM) | 1.93
16 | CC(=O)OC[C@H]1O[C@H](OC[C@@H](Cn2cc(CN(c3nc(-c4ccc(Br)cc4)no3)C3CCCCC3)nn2)OC(C)=O)C=C[C@@H]1OC(C)=O |  |  |  |  |  | 4.89 | 8 µg/mL (≈ 10.9 µM) | 4 µg/mL (≈ 5.47 µM) | 39.1 µg/mL (≈ 53.5 µM) | 47.6 µg/mL (≈ 65.1 µM) | 5.95
17 | C#CCN(c1nc(-c2ccc(C)cc2)no1)C1CCCCC1 |  |  |  |  |  | < 0.27 | ≥ 64 µg/mL | 64 µg/mL (≈ 217 µM) | 17.6 µg/mL (≈ 59.5 µM) | 91.9 µg/mL (≈ 311 µM) | < 1.43
18 | C#CCN(c1nc(-c2ccc(Cl)cc2)no1)C1CCCCC1 |  |  |  |  |  | 0.95 | 16 µg/mL (≈ 50.7 µM) | 32 µg/mL (≈ 101 µM) | 15.1 µg/mL (≈ 47.9 µM) | 41.3 µg/mL (≈ 131 µM) | 2.58
19 | CC(=O)OC[C@H]1O[C@H](OC[C@@H](Cn2cc(COc3ccc(-c4noc(N(Cc5cn(C[C@H](CO[C@@H]6C=C[C@H](OC(C)=O)[C@@H](COC(C)=O)O6)OC(C)=O)nn5)C5CCCCC5)n4)cc3)nn2)OC(C)=O)C=C[C@@H]1OC(C)=O |  |  |  |  |  |  | ≥ 64 µg/mL | ≥ 64 µg/mL | > 200 µg/mL | 47 µg/mL (≈ 43.6 µM) | < 0.73
20 | CC(=O)OC[C@H]1O[C@H](OC[C@@H](Cn2cc(CN(c3nc(-c4cccc(Br)c4)no3)C3CCCCC3)nn2)OC(C)=O)C=C[C@@H]1OC(C)=O | 59.9% | 52.3% | 45.5% | 27.1% |  |  |  |  |  |  | 
21 | CC[C@@H](CO)NCCN[C@@H](CC)CO [ETHAMBUTOL] |  |  |  |  |  |  | 1 µg/mL (≈ 4.89 µM) | 1 µg/mL (≈ 4.89 µM) | ≥ 400 µg/mL | > 400 µg/mL | 
22 | CO[C@H]1/C=C/O[C@@]2(C)Oc3c(C)c(O)c4c(O)c(c(/C=N/N5CCN(C)CC5)c(O)c4c3C2=O)NC(=O)/C(C)=C\C=C\[C@H](C)[C@H](O)[C@@H](C)[C@@H](O)[C@@H](C)[C@H](OC(C)=O)[C@@H]1C [RIFAMPIN] |  |  |  |  |  | 643 | 0.125 µg/mL (≈ 0.152 µM) | 0.062 µg/mL (≈ 0.0753 µM) | 80.4 µg/mL (≈ 97.7 µM) | 176 µg/mL (≈ 214 µM) | 1410
